Data published in ChEMBL document CHEMBL4706691, “Bicyclic Diazepinones as Dual Ligands of the α2δ-1 Subunit of Voltage-Gated Calcium Channels and the Norepinephrine Transporter” (J Med Chem, 2021).

How the values were obtained:
[1] = molecular target: Voltage-dependent calcium channel subunit alpha-2/delta-2 (Homo sapiens, UniProt Q9NY47); test: Displacement of [3H]-gabapentin from human Cav alpha2delta2 expressed in HEK293 cell membranes incubated for 60 mins by scintillation counting method
[2] = molecular target: Voltage-dependent calcium channel subunit alpha-2/delta-1 (Homo sapiens, UniProt P54289); test: Displacement of [3H]-gabapentin from human Cav alpha2delta1 expressed in CHO-K1 cell membranes incubated for 60 mins by scintillation counting method; set-up: species or system Cell membrane
Chain of Voltage-dependent calcium channel subunit alpha-2/delta-1 (P54289 25-956 limits assumed): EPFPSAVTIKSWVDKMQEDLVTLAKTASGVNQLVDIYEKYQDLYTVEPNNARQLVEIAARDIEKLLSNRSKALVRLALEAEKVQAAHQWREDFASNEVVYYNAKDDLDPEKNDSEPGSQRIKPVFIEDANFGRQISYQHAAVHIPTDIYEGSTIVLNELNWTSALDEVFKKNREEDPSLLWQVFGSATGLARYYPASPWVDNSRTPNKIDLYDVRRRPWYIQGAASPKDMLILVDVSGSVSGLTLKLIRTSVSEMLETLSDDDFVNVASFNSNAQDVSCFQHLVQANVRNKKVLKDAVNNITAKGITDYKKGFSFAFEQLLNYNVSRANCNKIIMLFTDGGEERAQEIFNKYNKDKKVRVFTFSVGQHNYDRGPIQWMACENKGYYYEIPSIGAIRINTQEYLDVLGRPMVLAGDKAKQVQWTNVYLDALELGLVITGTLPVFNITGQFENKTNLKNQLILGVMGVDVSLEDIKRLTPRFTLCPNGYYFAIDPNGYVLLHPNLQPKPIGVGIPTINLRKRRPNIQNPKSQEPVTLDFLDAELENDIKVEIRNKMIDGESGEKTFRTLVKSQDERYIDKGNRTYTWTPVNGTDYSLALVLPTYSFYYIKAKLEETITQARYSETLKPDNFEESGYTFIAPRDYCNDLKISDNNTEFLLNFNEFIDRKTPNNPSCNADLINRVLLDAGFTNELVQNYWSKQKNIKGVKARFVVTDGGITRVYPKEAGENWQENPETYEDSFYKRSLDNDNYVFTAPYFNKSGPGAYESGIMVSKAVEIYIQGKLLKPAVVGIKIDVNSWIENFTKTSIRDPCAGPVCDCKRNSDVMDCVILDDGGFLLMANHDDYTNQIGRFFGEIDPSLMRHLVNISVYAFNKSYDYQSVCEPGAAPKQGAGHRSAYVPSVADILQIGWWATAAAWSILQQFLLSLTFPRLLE
Chain of Voltage-dependent calcium channel subunit alpha-2/delta-1 (P54289 957-1103 limits assumed): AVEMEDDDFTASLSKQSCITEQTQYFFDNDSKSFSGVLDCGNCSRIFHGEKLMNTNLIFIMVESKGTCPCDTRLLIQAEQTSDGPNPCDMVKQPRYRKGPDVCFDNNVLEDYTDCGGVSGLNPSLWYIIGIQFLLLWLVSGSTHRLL
Outline: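 Nonspecific binding defined with 10 μM pregabalin. Test compounds at five concentrations in duplicate, giving Ki. Bound radioactivity collected by filtration on PEI-soaked GF/C, washed with cold 50 mM Tris-HCl, then scintillation counted.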

[3] = molecular target: T1, Sodium-dependent noradrenaline transporter (Homo sapiens, UniProt P23975); test: Inhibition of human NET expressed in HEK293 cells assessed as reduction in ASP+ uptake incubated for 20 mins before ASP+ addition and measured after 90 mins by scintillation counting method
T1 sequence (P23975 whole entry): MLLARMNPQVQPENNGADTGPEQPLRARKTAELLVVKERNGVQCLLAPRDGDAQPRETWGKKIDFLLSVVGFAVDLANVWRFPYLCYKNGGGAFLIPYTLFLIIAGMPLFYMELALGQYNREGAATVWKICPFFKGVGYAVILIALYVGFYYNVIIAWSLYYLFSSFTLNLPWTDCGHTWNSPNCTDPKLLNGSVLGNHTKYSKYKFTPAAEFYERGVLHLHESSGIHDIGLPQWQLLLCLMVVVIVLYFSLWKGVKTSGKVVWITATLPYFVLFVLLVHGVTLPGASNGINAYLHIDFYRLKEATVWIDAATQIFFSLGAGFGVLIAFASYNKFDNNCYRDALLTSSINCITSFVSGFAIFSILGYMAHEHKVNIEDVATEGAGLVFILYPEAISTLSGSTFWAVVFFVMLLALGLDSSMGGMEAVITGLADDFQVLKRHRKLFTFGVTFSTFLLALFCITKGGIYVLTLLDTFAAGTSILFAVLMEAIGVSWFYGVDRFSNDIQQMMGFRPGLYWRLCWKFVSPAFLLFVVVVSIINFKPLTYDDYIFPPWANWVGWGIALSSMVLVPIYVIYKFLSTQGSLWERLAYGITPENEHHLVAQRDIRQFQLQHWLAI

[4] = molecular target: T1, Sodium-dependent noradrenaline transporter; test: Displacement of [3H]-nisoxetine from human NET expressed in HEK293 cell membranes incubated for 60 mins by scintillation counting method
[5] = molecular target: T2, CYP1A2 (Homo sapiens, UniProt P05177); test: Inhibition of human CYP1A2 at 1 uM relative to control; type: ADME
T2 sequence (P05177 whole entry): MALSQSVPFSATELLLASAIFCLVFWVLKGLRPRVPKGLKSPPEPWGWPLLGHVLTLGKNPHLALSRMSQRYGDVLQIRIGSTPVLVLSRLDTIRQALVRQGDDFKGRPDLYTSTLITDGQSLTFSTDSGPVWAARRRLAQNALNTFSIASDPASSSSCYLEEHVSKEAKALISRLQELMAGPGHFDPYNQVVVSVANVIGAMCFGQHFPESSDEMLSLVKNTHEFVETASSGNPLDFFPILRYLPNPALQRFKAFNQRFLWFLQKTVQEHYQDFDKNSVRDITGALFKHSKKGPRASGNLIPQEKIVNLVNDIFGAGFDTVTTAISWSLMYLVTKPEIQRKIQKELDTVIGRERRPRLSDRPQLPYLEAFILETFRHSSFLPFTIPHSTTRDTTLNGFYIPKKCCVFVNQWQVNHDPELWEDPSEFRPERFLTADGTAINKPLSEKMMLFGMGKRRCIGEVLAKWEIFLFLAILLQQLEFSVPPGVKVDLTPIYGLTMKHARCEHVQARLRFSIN

[6] = molecular target: CYP3A4 (Homo sapiens, UniProt P08684); test: Inhibition of human CYP3A4 at 1 uM relative to control; type: ADME
Chain of CYP3A4 (P08684 whole entry): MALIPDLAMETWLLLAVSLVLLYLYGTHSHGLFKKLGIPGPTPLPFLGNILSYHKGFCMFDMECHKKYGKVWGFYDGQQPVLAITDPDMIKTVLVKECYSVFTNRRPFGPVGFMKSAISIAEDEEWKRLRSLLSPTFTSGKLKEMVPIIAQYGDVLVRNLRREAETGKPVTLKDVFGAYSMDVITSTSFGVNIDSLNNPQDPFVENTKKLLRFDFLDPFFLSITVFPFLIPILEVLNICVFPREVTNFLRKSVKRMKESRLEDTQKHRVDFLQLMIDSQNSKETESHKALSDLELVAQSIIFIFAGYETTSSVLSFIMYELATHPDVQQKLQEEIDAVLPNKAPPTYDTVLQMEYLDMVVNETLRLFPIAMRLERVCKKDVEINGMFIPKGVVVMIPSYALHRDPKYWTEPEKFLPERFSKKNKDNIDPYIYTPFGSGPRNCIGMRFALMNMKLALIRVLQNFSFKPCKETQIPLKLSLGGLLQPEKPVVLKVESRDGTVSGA

[7] = molecular target: CYP2D6 (Homo sapiens, UniProt P10635); test: Inhibition of human CYP2D6 at 1 uM relative to control; type: ADME
[8] = molecular target: CYP2C9 (Homo sapiens, UniProt P11712); test: Inhibition of human CYP2C9 at 1 uM relative to control; type: ADME
Chain of CYP2C9 (P11712 whole entry): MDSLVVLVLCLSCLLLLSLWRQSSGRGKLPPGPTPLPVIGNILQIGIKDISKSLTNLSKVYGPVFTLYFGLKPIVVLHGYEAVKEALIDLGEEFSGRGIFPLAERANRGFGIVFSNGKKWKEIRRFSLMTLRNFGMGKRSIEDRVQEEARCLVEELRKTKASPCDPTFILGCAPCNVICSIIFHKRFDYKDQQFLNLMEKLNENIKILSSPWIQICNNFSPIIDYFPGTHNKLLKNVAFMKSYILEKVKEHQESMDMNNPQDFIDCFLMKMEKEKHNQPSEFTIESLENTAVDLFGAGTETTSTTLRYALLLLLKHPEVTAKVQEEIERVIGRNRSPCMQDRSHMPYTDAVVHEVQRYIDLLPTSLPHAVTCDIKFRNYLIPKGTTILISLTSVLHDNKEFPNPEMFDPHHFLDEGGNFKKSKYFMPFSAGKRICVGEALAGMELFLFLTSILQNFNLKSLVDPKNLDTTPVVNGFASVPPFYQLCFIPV

[9] = molecular target: CYP2C19 (Homo sapiens, UniProt P33261); test: Inhibition of human CYP2C19 at 1 uM relative to control; type: ADME
[10] = molecular target: Voltage-gated inwardly rectifying potassium channel KCNH2 (Homo sapiens, UniProt Q12809); test: Inhibition of human ERG
Chain of Voltage-gated inwardly rectifying potassium channel KCNH2 (Q12809 whole entry): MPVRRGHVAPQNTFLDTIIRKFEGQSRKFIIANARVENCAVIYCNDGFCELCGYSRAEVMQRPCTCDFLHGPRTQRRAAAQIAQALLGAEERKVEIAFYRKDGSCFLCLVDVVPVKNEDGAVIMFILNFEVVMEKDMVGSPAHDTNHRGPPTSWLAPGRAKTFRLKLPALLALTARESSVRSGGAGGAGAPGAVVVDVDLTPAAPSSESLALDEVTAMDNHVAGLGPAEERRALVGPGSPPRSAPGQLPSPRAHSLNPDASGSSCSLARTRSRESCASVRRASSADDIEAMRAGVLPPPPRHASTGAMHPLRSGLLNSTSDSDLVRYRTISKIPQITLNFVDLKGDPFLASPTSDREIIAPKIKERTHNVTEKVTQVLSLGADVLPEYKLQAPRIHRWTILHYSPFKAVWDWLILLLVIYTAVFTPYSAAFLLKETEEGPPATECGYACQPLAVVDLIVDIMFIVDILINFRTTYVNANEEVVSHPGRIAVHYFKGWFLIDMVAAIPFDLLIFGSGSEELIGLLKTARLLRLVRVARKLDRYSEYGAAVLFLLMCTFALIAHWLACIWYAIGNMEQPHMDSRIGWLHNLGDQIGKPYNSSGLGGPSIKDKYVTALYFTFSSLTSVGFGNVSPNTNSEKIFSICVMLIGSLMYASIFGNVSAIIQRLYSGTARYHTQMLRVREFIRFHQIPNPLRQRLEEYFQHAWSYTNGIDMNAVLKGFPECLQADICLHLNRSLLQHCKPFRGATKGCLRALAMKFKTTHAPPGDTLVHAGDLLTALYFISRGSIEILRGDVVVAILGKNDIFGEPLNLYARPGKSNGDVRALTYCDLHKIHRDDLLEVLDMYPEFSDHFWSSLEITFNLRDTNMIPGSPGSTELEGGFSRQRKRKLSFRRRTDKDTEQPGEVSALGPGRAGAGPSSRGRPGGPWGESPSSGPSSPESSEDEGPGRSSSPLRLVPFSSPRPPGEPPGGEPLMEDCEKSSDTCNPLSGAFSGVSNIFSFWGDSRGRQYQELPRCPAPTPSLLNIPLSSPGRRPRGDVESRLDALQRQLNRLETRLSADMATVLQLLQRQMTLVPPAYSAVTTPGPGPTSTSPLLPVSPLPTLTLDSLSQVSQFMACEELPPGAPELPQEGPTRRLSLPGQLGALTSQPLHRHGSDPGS

[11] = Intrinsic clearance in rat liver microsomes
[12] = Intrinsic clearance in human liver microsomes

Chain of Voltage-dependent calcium channel subunit alpha-2/delta-2 (Q9NY47 19-1001 limits assumed): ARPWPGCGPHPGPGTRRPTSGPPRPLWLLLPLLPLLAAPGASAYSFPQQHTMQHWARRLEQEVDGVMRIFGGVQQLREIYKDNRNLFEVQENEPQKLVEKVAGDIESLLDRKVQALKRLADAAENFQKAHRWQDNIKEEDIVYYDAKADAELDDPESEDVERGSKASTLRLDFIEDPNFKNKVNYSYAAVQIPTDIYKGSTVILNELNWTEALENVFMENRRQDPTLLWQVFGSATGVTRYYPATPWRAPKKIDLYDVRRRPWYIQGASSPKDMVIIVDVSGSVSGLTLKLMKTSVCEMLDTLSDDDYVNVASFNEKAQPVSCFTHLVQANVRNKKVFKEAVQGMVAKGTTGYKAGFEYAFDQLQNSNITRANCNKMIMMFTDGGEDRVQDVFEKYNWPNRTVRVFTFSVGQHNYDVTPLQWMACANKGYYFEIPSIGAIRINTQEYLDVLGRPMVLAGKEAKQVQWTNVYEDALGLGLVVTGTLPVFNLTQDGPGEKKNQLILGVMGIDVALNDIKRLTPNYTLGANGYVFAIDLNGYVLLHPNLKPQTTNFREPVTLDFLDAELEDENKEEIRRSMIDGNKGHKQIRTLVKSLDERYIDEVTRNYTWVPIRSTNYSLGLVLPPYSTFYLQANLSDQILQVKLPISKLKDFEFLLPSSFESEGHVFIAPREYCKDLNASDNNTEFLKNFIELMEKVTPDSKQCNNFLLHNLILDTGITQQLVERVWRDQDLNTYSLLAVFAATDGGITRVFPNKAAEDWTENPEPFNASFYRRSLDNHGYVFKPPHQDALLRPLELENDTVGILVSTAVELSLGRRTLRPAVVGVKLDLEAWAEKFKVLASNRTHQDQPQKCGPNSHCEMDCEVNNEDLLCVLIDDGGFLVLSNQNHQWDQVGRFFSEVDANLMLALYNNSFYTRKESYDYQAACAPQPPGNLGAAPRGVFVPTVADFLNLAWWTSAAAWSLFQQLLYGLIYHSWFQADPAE
Chain of Voltage-dependent calcium channel subunit alpha-2/delta-2 (Q9NY47 1002-1150 limits assumed): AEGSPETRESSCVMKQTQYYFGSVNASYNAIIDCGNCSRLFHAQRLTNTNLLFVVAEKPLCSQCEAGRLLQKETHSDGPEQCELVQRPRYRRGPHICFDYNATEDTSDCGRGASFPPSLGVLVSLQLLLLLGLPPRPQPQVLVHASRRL

| Compound | Ki [2] [µM] | IC50 [3] [µM] | Ki [4] [µM] | also measured |
| --- | --- | --- | --- | --- |
| CCNc1ncc2c(n1)N1CCC[C@H]1CN(c1cccc(-c3noc(C)n3)c1)C2=O | 0.011 | > 10 | > 10 | Ki [1]: 2.15 µM |
| CNc1ncc2c(n1)N(C)CCN(c1cccc(-c3nnc(C)o3)c1)C2=O | 0.244 | > 10 | > 10 | Ki [1]: > 10 µM |
| CNCC[C@H](Oc1cccc(N2CCN(C)c3nc(N)ncc3C2=O)c1)c1cccs1 |  |  |  | inhibition at 1 µM [5]: < 50%; inhibition at 1 µM [6]: < 50%; inhibition at 1 µM [7]: < 50%; inhibition at 1 µM [8]: < 50%; inhibition at 1 µM [9]: < 50%; IC50 [10]: > 10 µM |
| CNCC[C@@H](Oc1cccc(N2CCN(C)CCC2=O)c1)c1cccs1 | 0.606 |  |  |  |
| CNCCC(Oc1cccc(N2CCN(C)c3cccnc3C2=O)c1)c1cccs1 (stereo not drawn) | 1.25 |  |  |  |
| CNCCC(Oc1cccc(N2CCN(C)c3cnccc3C2=O)c1)c1cccs1 (stereo not drawn) | 0.208 |  |  |  |
| CCNc1ncc2c(n1)N(C)CCN(c1ccccc1OC(CCNC)c1ccccc1)C2=O (stereo not drawn) | 3.49 | > 10 | > 10 |  |
| CCNc1ncc2c(n1)N1CCC[C@@H]1CN(c1cccc(OC(CCNC)c3ccccc3)c1)C2=O (stereo partly drawn) | 0.187 |  |  |  |
| CNCC[C@H](Oc1cccc(N2CCN(C)CCC2=O)c1)c1cccs1 | 2.8 |  |  |  |
| CCN(C)c1ncc2c(n1)N(C)CCN(c1cccc(-c3nnc(C)o3)c1)C2=O | > 10 | > 10 | > 10 |  |
| CCNc1ncc2c(n1)N1CCC[C@H]1CN(c1cccc(OC(CCNC)c3ccccc3)c1)C2=O (stereo partly drawn) | 0.336 |  |  |  |
| CCNc1ncc2c(n1)N(C)CCN(c1cccc(-c3nnc(C)o3)c1)C2=O | 0.081 | > 10 | > 10 | Ki [1]: 2.97 µM; microsomal CLint [11]: < 5 µL/min/mg; microsomal CLint [12]: < 5 µL/min/mg; inhibition at 1 µM [5]: < 50%; inhibition at 1 µM [6]: < 50%; inhibition at 1 µM [7]: < 50%; inhibition at 1 µM [8]: < 50%; inhibition at 1 µM [9]: < 50%; IC50 [10]: > 10 µM |
| CNCCC(Oc1cccc(N2CCN(C)c3ccccc3C2=O)c1)c1cccs1 (stereo not drawn) | 0.833 |  |  |  |
| CCNc1ncc(C(=O)N(C)c2cccc(OC(CCNC)c3ccccc3)c2)cn1 (stereo not drawn) | > 10 | > 10 | > 10 |  |
| CSc1ncc2c(n1)N(C)CCN(c1cccc(-c3nnc(C)o3)c1)C2=O | > 10 | > 10 | > 10 | Ki [1]: > 10 µM |
| CCNc1ncc2c(n1)N(CC)CCN(c1cccc(-c3nnc(C)o3)c1)C2=O | 0.178 | > 10 | > 10 |  |
| COCCNc1ncc2c(n1)N(C)CCN(c1cccc(-c3nnc(C)o3)c1)C2=O | > 10 | > 10 | > 10 |  |
| CNCC[C@H](Oc1cccc(N2CCN(C)c3ncccc3C2=O)c1)c1cccs1 |  |  |  | inhibition at 1 µM [5]: < 50%; inhibition at 1 µM [6]: < 50%; inhibition at 1 µM [7]: < 50%; inhibition at 1 µM [8]: < 50%; inhibition at 1 µM [9]: < 50%; IC50 [10]: > 10 µM |
| CCNc1ncc2c(n1)N(C)CCN(c1cccc(-c3nnc(C)o3)c1)C2 | 1.03 | > 10 | > 10 |  |
| CCNc1ncc2c(n1)N(C)CCN(c1ccccc1COC(CCNC)c1ccccc1)C2=O (stereo not drawn) | > 10 | > 10 | > 10 |  |
| CC(C)C[C@H](CN)CC(=O)O [PREGABALIN] | 0.019 | > 10 | > 10 | Ki [1]: 0.099 µM |
